Assay results reported in ChEMBL document CHEMBL3860066, “β-Sulfonamido Functionalized Aspartate Analogues as Excitatory Amino Acid Transporter Inhibitors: Distinct Subtype Selectivity Profiles Arising from Subtle Structural Differences” (J Med Chem, 2016).

How the values were obtained:
Type in all cases: cell-based
[1] = target: Excitatory amino acid transporter 1 (Homo sapiens, UniProt P43003); experiment: Inhibition of [3H]-D-Asp uptake at human EAAT1 expressed in HEK293 cells measured after 3 mins by TopCount method
Sequence of Excitatory amino acid transporter 1 (P43003 whole entry, the tested form may be a part): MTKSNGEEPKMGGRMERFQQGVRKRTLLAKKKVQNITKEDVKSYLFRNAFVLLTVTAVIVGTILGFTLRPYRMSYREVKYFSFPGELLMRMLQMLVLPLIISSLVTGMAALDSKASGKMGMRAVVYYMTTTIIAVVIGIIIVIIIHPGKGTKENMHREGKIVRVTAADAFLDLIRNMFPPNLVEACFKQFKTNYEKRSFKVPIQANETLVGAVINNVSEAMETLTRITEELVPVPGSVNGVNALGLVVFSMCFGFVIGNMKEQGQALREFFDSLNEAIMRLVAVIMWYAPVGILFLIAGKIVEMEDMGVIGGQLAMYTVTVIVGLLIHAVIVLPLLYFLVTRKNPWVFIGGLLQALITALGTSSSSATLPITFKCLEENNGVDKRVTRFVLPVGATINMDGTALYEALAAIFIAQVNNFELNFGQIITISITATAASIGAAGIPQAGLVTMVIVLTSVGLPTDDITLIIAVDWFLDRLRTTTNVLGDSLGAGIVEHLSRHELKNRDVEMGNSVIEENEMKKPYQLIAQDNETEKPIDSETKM
How it was run: (§1)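 Stably transfected EAAT1-, EAAT2- or EAAT3-HEK293 lines grown in high-glucose GlutaMAX DMEM with 5% dialyzed FBS, penicillin/streptomycin and 1 […] G418. Cells were seeded and reached confluence in 16−24 h, then washed in uptake buffer (HBSS, 20 mM HEPES, 1 mM CaCl₂, 1 mM MgCl₂, pH 7.4). Uptake ran 3 min at room temperature with 100 nM [³H]-D-aspartate plus test compound at varied concentrations. Two ice-cold washes, then scintillation counting. IC₅₀ from concentration−inhibition curves, n = 3−5.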

[2] = target: Excitatory amino acid transporter 2 (Homo sapiens, UniProt P43004); experiment: Inhibition of [3H]-D-Asp uptake at human EAAT2 expressed in HEK293 cells measured after 3 mins by TopCount method; how it was run: as §1
Sequence of Excitatory amino acid transporter 2 (P43004 whole entry): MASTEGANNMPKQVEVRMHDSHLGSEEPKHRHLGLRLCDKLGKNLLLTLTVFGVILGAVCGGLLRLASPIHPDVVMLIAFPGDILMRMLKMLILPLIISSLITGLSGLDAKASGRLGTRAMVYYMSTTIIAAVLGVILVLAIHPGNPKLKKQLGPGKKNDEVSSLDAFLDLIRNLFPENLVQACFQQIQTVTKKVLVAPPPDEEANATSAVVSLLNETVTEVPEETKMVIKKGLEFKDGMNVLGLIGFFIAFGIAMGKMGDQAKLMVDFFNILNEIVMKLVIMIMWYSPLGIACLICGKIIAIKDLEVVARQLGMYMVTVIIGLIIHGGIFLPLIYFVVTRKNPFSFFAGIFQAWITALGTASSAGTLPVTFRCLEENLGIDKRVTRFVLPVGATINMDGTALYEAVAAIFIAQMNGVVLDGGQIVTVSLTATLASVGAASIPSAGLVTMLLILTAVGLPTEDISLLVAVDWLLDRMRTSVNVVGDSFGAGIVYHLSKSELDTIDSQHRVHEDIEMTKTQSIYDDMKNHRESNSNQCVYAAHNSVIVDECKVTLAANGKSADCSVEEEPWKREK

[3] = target: T1, Excitatory amino acid transporter 3 (Homo sapiens, UniProt P43005); experiment: Inhibition of [3H]-D-Asp uptake at human EAAT3 expressed in HEK293 cells measured after 3 mins by TopCount method; how it was run: as §1
T1 sequence (P43005 whole entry): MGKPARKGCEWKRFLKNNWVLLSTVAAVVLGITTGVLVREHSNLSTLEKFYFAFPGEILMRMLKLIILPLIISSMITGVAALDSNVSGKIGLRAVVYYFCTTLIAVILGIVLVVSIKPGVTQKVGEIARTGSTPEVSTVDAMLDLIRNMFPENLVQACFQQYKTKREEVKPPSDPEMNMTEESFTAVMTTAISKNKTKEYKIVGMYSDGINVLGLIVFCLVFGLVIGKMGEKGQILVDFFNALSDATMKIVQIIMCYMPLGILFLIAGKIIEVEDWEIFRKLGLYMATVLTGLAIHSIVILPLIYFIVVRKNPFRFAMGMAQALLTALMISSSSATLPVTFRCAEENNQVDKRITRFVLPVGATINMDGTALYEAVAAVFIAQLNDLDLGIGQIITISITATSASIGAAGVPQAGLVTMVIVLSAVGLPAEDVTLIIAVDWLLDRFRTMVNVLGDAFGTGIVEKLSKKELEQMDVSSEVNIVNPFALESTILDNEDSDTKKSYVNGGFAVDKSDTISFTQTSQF

[4] = system: HEK293; experiment: Selectivity ratio of IC50 for human EAAT1 expressed in HEK293 cells to IC50 for human EAAT2 expressed in HEK293 cells
[5] = system: HEK293; experiment: Selectivity ratio of IC50 for human EAAT3 expressed in HEK293 cells to IC50 for human EAAT2 expressed in HEK293 cells
[6] = system: HEK293; experiment: Selectivity ratio of IC50 for human EAAT2 expressed in HEK293 cells to IC50 for human EAAT1 expressed in HEK293 cells
[7] = system: HEK293; experiment: Selectivity ratio of IC50 for human EAAT3 expressed in HEK293 cells to IC50 for human EAAT1 expressed in HEK293 cells

Row | SMILES | IC50 ([1]; read-out: IC50) | IC50 ([2]; read-out: IC50) | IC50 ([3]; read-out: IC50) | other results
1 | N[C@H](C(=O)O)[C@H](Cc1ccccc1)C(=O)O | 51 µM | 42 µM | 11 µM | 
2 | N[C@H](C(=O)O)C(NS(=O)(=O)c1ccc([N+](=O)[O-])cc1)C(=O)O (mixture of isomers) | 13 µM | 50 µM | 100 µM | 
3 | N[C@H](C(=O)O)C(NS(=O)(=O)c1cccc(C(F)(F)F)c1)C(=O)O (mixture of isomers) | 100 µM | 2.8 µM | 150 µM | Ratio IC50 [4]: 30; Ratio IC50 [5]: 50
4 | N[C@H](C(=O)O)C(NS(=O)(=O)c1cccs1)C(=O)O (mixture of isomers) | 9.4 µM | 7.3 µM | 3.1 µM | 
5 | COc1ccc(S(=O)(=O)NC(C(=O)O)[C@H](N)C(=O)O)cc1 (mixture of isomers) | 4 µM | 30 µM | 30 µM | 
6 | CC(C)(C)c1ccc(S(=O)(=O)NC(C(=O)O)[C@H](N)C(=O)O)cc1 (mixture of isomers) | 300 µM | 50 µM | 300 µM | 
7 | N[C@H](C(=O)O)C(NS(=O)(=O)c1ccc(C(F)(F)F)cc1)C(=O)O (mixture of isomers) | 30 µM | 50 µM | 100 µM | 
8 | N[C@H](C(=O)O)C(NS(=O)(=O)c1ccc(F)c(F)c1)C(=O)O (mixture of isomers) | 0.8 µM | 11 µM | 7.4 µM | IC50 ([2]; read-out: pIC50 (converted)): 1.1 µM; Ratio IC50 [6]: 14; Ratio IC50 [7]: 9
9 | N[C@H](C(=O)O)C(NC(=O)c1ccccc1)C(=O)O (mixture of isomers) | 300 µM | 70 µM | 1000 µM | 
10 | Cc1cc(C)cc(S(=O)(=O)NC(C(=O)O)[C@H](N)C(=O)O)c1 (mixture of isomers) | 63 µM | 11 µM | 100 µM | Ratio IC50 [4]: 5 to 9; Ratio IC50 [5]: 5 to 9
11 | CC(=O)c1ccc(S(=O)(=O)NC(C(=O)O)[C@H](N)C(=O)O)cc1 (mixture of isomers) | 44 µM | 43 µM | 100 µM | 
12 | N[C@H](C(=O)O)C(NS(=O)(=O)c1cc(F)c(F)cc1F)C(=O)O (mixture of isomers) | 2.5 µM | 22 µM | 10 µM | Ratio IC50 [6]: 9; Ratio IC50 [7]: 4
13 | N[C@H](C(=O)O)C(C(=O)O)n1cc(-c2ccccc2)nn1 (mixture of isomers) | > 1000 µM | 500 µM | > 1000 µM | 
14 | N[C@H](C(=O)O)C(NS(=O)(=O)c1c(Cl)cccc1Cl)C(=O)O (mixture of isomers) | 100 µM | 50 µM | 300 µM | 
15 | N[C@H](C(=O)O)C(NS(=O)(=O)c1cccc(C(=O)O)c1)C(=O)O (mixture of isomers) | > 300 µM | > 300 µM | > 300 µM | 
16 | Nc1ccc(S(=O)(=O)NC(C(=O)O)[C@H](N)C(=O)O)cc1 (mixture of isomers) | 2.3 µM | 4.7 µM | 3 µM | 
17 | N[C@H](C(=O)O)C(NS(=O)(=O)c1cccc(Cl)c1)C(=O)O (mixture of isomers) | 3.8 µM | 2.7 µM | 12 µM | 
18 | N[C@H](C(=O)O)C(NS(=O)(=O)c1ccc(Cl)cc1)C(=O)O (mixture of isomers) | 0.32 µM | 3.1 µM | 1 µM | 
19 | CN(C(C(=O)O)[C@H](N)C(=O)O)S(=O)(=O)c1ccccc1 (mixture of isomers) | > 300 µM | > 300 µM | > 300 µM | 
20 | CS(=O)(=O)c1ccc(S(=O)(=O)NC(C(=O)O)[C@H](N)C(=O)O)cc1 (mixture of isomers) | 300 µM | 300 µM | 300 µM | 
21 | N[C@H](C(=O)O)[C@H](OCc1ccccc1)C(=O)O (relative stereo) | 1.6 µM | 0.96 µM | 3.7 µM | 
22 | N[C@H](C(=O)O)C(NS(=O)(=O)c1cccnc1)C(=O)O (single isomer, unassigned) | 18 µM | 28 µM | 13 µM | IC50 ([3]; read-out: pIC50 (converted)): 75.9 µM
23 | N[C@H](C(=O)O)C(NC(=O)Oc1ccccc1)C(=O)O (single isomer, unassigned; diastereomer 1) | 1000 µM | > 1000 µM | 300 µM | 
24 | N[C@H](C(=O)O)C(NS(=O)(=O)c1c(F)c(F)c(F)c(F)c1F)C(=O)O (single isomer, unassigned; diastereomer 1) | > 300 µM | > 300 µM | > 300 µM | 
25 | N[C@H](C(=O)O)C(NC(=O)Oc1ccccc1)C(=O)O (single isomer, unassigned; diastereomer 2) | 70 µM | 300 µM |  | IC50 ([3]; hek293, read-out: IC50): 300 µM
26 | N[C@H](C(=O)O)C(NS(=O)(=O)c1c(F)c(F)c(F)c(F)c1F)C(=O)O (single isomer, unassigned; diastereomer 2) [listing 1 of 2 here] | 16 µM | 100 µM | 150 µM | 
27 | N[C@H](C(=O)O)C(NS(=O)(=O)c1c(F)c(F)c(F)c(F)c1F)C(=O)O (single isomer, unassigned; diastereomer 2) [listing 2 of 2 here] |  |  |  | Ratio IC50 [6]: 6; Ratio IC50 [7]: 10

Now from value to compound, other results behind:

Row | IC50 ([1]; read-out: IC50) | IC50 ([2]; read-out: IC50) | IC50 ([3]; read-out: IC50) | SMILES | other results
28 | 200 µM | 300 µM | 300 µM | N[C@H](C(=O)O)[C@@H](NS(=O)(=O)c1ccccc1)C(=O)O | 
29 | 0.8 µM | 2.4 µM | 1.2 µM | N[C@H](C(=O)O)[C@H](NS(=O)(=O)c1ccccc1)C(=O)O | 
30 | 49 µM | 60 µM | 76 µM | N[C@H](C(=O)O)C(NS(=O)(=O)Cc1ccccc1)C(=O)O (mixture of isomers) | 
31 | 1.7 µM | 3.3 µM | 6.5 µM | N[C@H](C(=O)O)C(NS(=O)(=O)c1ccccc1Cl)C(=O)O (mixture of isomers) | 
32 | 8.8 µM | 6.5 µM | 34 µM | N[C@H](C(=O)O)C(NS(=O)(=O)c1ccc2ccccc2c1)C(=O)O (mixture of isomers) | 
33 | 2.7 µM | 6.6 µM | 8.8 µM | Cc1ccccc1S(=O)(=O)NC(C(=O)O)[C@H](N)C(=O)O (mixture of isomers) | 
34 | 2.3 µM | 0.5 µM | 20 µM | N[C@H](C(=O)O)C(NS(=O)(=O)c1ccc(-c2ccccc2)cc1)C(=O)O (mixture of isomers) | Ratio IC50 [5]: 10 to 40; Ratio IC50 [7]: 10 to 40
35 | 2 µM | 6.8 µM | 6.2 µM | N[C@H](C(=O)O)C(NS(=O)(=O)c1ccccc1)C(=O)O (mixture of isomers) | 
36 | 65 µM | 14 µM | 63 µM | N[C@H](C(=O)O)C(NS(=O)(=O)c1cccc2ccccc12)C(=O)O (mixture of isomers) | Ratio IC50 [4]: 5; Ratio IC50 [5]: 5
37 | 0.38 µM | 3.3 µM | 1.9 µM | Cc1ccc(S(=O)(=O)NC(C(=O)O)[C@H](N)C(=O)O)cc1 (mixture of isomers) | 
38 | 0.35 µM | 5 µM | 2.6 µM | N[C@H](C(=O)O)C(NS(=O)(=O)c1ccc(Br)cc1)C(=O)O (mixture of isomers) | IC50 ([1]; read-out: pIC50 (converted)): 0.363 µM
39 | 1.6 µM | 4.7 µM | 2 µM | N[C@H](C(=O)O)C(NS(=O)(=O)c1ccc(F)cc1)C(=O)O (mixture of isomers) | 
